Experimental data taken from the EternaBench riboswitch data.

System: MS2 coat protein
Test: apparent Kd, MS2 coat protein; higher = weaker binding; RNA-MaP array; FMN 200 µM where present
How it was run: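 Two titrations, one without ligand and one with constant ligand, were run with SNAP-549-labelled MS2 coat protein from 0.7 or 1.5 nM, doubling to 3 µM. The targets were designs transcribed by stalled E. coli RNA polymerase on Illumina sequencing-chip clusters, in 100 mM Tris-HCl pH 7.5, 80 mM KCl, 4 mM MgCl2, BSA, DTT, yeast tRNA and Tween-20. The apparent Kd is the median of filtered per-cluster binding-curve fits, with green signal normalised to red-channel RNA signal and control-cluster median Fmax.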

[1] = designed as: OFF switch for flavin mononucleotide, no ligand
[2] = ligand present: flavin mononucleotide, designed as: OFF switch for flavin mononucleotide
[3] = designed as: ON switch for flavin mononucleotide, no ligand
[4] = ligand present: flavin mononucleotide, designed as: ON switch for flavin mononucleotide

Sequence	apparent Kd [1]	apparent Kd [2]	apparent Kd [3]	apparent Kd [4]
UUCCGACAUGAGGAUCACCCAUGUAAGGAUAUGUAUCCUUCGGCCCGAACCAGAGGAAGCAGAAGGUACAGGGA	31.3 nM	20 nM	–	–
GGCGAACAGGCUAACAUGAGGAUCACCCAUGUGGACUCAUGGUAGGAUAUGCUCAUCAAAGAUGAGCAGAAGGGCCGGUGAGCC	–	–	54.8 nM	463 nM
UUUCCCUGUGUGAGGAUAUACUUGUUUGGGUUUUUGUAGAAGGCACAUGAGGAUCACCCAUGUAUUUUGUCGUG	43.1 nM	111 nM	–	–
AAUAUAAAGAGCUGGUAAAACUCGACAUGAGGAUCACCCAUGUAGGAUAUCAGCACGAUAAGUGCUGAGAAGGACAUCCAGCUC	15.4 nM	17.6 nM	–	–
CCAGGCGUAUAGGAUAUACGUGUCGAGUUCGCUGUAGAAGGAUACACAUGAGGAUCACCCAUGUUUGCCAGUGG	24.5 nM	21.2 nM	–	–
GGAGCCGGCCUAGGAUAUUUCAUAUUUAAACAUGAGGAUCACCCAUGUAGGCCAGAAGGCCUUGGGAAGAAGGAGGUCGGCUCC	–	–	88.1 nM	17.5 nM
GUAUUGAGAUAAGGAUAUAAGUCUAUGACAUGAGGAUCACCCAUGUGUGUUUUAGAAGGUAUUUCGGUAAUAUUGUUACAGUAA	–	–	17.7 nM	9.95 nM
CUGAGCUGAGGAUAUACAUGAGGAUCACCCAUGUGUUGGAGCUUGCGUACAGGCAGAUGUAGAAGGCAGUUCGG	23.6 nM	88.2 nM	–	–
GUGGUCAGACAUGAGGAUCACCCAUGUGGAAUAAAUAAGGAGAAGGAUAUGCAAUAUAGGAUAUAGCAGAAGGUUUGGUUGGUG	–	–	95.8 nM	111 nM
AGCACGAAGAUUAUUAUGAAUAAACAUGAGGAUCACCCAUGUAAGGAUAUCGACUCGAAUAGAGUCGAGAAGGUACAUACGUGC	11 nM	51.8 nM	–	–
CGGGAGUCAGGAUAUACGAACAUGUCGCCAGAUGUCAUGGUACAUGAGGAUCACCCAUGUAGAAGGGAGGCGGU	50.6 nM	30.5 nM	–	–
CAUUUACAUGAGGAUCACCCAUGUUCUGGCGGGUCAGGAUAUAGAUCGGAUGCGUUCUGUCUAGAAGGGACAUGUU	–	–	72 nM	35.6 nM
UUGUUGUAUGUAGGAUAUGCAUAUUAUUAUUGUGCAGAAGGACAUGAGGAUCACCCAUGUAUAUUAUUAUUAUAUAUUAUAUAU	35.3 nM	54.3 nM	–	–
ACCUCACAUGAGGAUCACCCAUGUCAGGAUAUCUAUUAUUGCAGCGUUCCCGUCGCUGAGAGAAGGGACAUUAA	14 nM	16.8 nM	–	–
GCAGGAUAAGUCAGGAUAUACCUAUGGAUACAUAGGUAGAAGGGACAUGAGGAUCACCCAUGUGACUCGCCUGC	29.5 nM	100 nM	–	–
UGAUCGAGAGAUCUUAGAUUCUGGUAGGAUAUACAUUAUGUAAAAUUUACAUGAGGAUCACCCAUGUAGAAGGACUAGAGUCUA	6.19 nM	14.8 nM	–	–
AAGAAGUAAGGAUAUGGCCGGGUCCCUGGGUUUGGACCCGGCUAGAAGGUACAUGAGGAUCACCCAUGUAAGAA	14.7 nM	15.4 nM	–	–
AUAUUAUUGAUCCAUUUUUUCAACAUGAGGAUCACCCAUGUGCAGGAUAUCGUGAUUAUUAUCAACGAGAAGGGCAAAUUCAUU	76.5 nM	234 nM	–	–
UCUACGCGAAUCCAGAUGGAUAGCACAUGAGGAUCACCCAUGUAGGAUAUGCUACACAAAGUGUAGCAGAAGGACAAGCGUAGA	28.3 nM	32.3 nM	–	–
UAUAUAUAGUAAGGAUAUGUAUAUAUUUGAUAAACAGAAGGUACUGACAUGAGGAUCACCCAUGUUUUAGUGUGGGCAUGUAGA	62.8 nM	78.6 nM	–	–
UAUAUUUAUGUAGGAUAUGGUAUAUAAAAUAUACCAGAAGGACAUGAGGAUCACCCAUGUAUGAAAUUCCAUAAUAACCGUGUA	11.1 nM	12.2 nM	–	–

Sequence	apparent Kd [1]	apparent Kd [2]	apparent Kd [3]	apparent Kd [4]
GCUAUCAAUGUCAGGAUAUUUAUUUGGGCUUAAUUGAAGAAGGGACAUGAGGAUCACCCAUGUGGCGCAGAGUU	36.9 nM	202 nM	–	–
UGUCGGAGCAGAGGAUAUUACAUGAGGAUCACCCAUGUAUGAACCAAUAGCUGGAAACAGCCAUGUAAGAAGGCUGCUCCGACA	157 nM	543 nM	–	–
UGUGCGUUGAUCUUCGAUCGUUGUACAUGAGGAUCACCCAUGUAGGAUAUUCUAAGACGCAGAUAGGAGAAGGACAUUGGUAUU	10.6 nM	19.4 nM	–	–
AUAAAUCAUGUAGGAUAUGCGUGGCGAAGCUAUGCAGAAGGACAUGAGGAUCACCCAUGUCUGUCCGUCUGCGUACAGACGGAA	29.3 nM	274 nM	–	–
ACAUGAGGAUCACCCAUGUAUACAUAGGAUAUUGGUGAUCAGGCAUGUUAUACAGGAUAUGUCUGCGAGAAGGAUGCACGUUGC	–	–	680 nM	476 nM
UGGCUACAUGAGGAUCACCCAUGUCAGGAUAUGCCGUUGAAUUGACAUCAACGUACGGGUAGAAGGGACUGCGU	39.5 nM	38.8 nM	–	–
UCGGCGCGAGGAUAUACGUUUGCUUUUUUUUGUCGUUGCGUACAUGAGGAUCACCCAUGUAGAAGGCGCGCCGC	16.7 nM	31 nM	–	–
CCUACAUAUUUUAAGUAUGAUUAACUAGAAGGUAGAUACAUGAGGAUCACCCAUGUUUAGAGAUCUAAGGAUAUAGUAUGUAGC	–	–	13.3 nM	9.45 nM
AUUUAGUGCGAGAAGGCGUGGUCACAUGAGGAUCACCCAUGUCAGUACACGAGGAUAUCGAUCCGCUAUGUAAAUAUAUGCGGC	–	–	78 nM	7.51 nM
CCGAAUAUGCAGGAUAUCGUAUCGGAGACGAUACGAGAAGGGCAAACAUGAGGAUCACCCAUGUUCCUUAACGG	19.1 nM	22.5 nM	–	–
GGUCGUAAGGAGAAGGGCUACUGGUUGAAACCUGCGGCCUCUGGAACAUGAGGAUCACCCAUGUAGCAGGAUAUCCUUGCGUGA	188 nM	45.3 nM	–	–
AGAUAAUAGCAGAAGGGCCAUGGACAUGAGGAUCACCCAUGUAACGGUGGACUCAUUUGUGAAGGGCAGGAUAUGCAAUAAAGA	160 nM	13.4 nM	–	–
CUAAAUCAUGUAGGAUAUGCAUGGCGAAGCUACGCAGAAGGACAUGAGGAUCACCCAUGUCUGUCCGACAGCGUACUGUCGGAC	19.6 nM	112 nM	–	–
UUAAAUCGAAACAUGAGGAUCACCCAUGUGUUGUAAUUAAUAUAGGAUAUGUGUAUACUUUUAUAACAGAAGGAUGAUAAUACU	–	–	22.2 nM	16.9 nM
UACGGACAUGAGGAUCACCCAUGUGAGGAUAUCGGUACCGAUAGCAUAAUCUGCUCGGCGAGAAGGCACAGCGU	29.8 nM	42.8 nM	–	–
AAUUACAUGUAGAAGGUACUAACAUAAGUGUUGUAAGGAUAUACCAAUUUAUUAGUUUUAAAGAUACAUGAGGAUCACCCAUGU	–	–	12.5 nM	8.22 nM
UGAUCUAUGUAGAAGGCCCAUAUCUAUAUUUAGGGAGGAUAUACAUGAGGAUCACCCAUGUGUAGAGCUGGUGGACUGGUCAGC	92.8 nM	234 nM	–	–
GGUCCAUCAUGAGGAUAUGGCACCUUAUUGGUGCCAGAAGGCAUGUCUCUUGACAUGAGGAUCACCCAUGUAAUAAAUUGGACC	–	–	915 nM	125 nM
GAUAAGCUAGGAUAUACAUAUUAUUUAAUAUCCUCAUUAAUACAUGAGGAUCACCCAUGUAGAAGGAGCAAUAG	127 nM	272 nM	–	–
AUCAGCUCGUCAGGAUAUACGUCACUGCUUCGGCAGUGUAUUAAGAUCACAUGAGGAUCACCCAUGUAGAAGGGACGAGCUGAU	21.7 nM	226 nM	–	–
UAGUAUAAGGGCAUUAAACAUGAGGAUCACCCAUGUACGUUAGAGGAUAUGCAUUUCAGUUGAGAGUAGAAGGUUAGAGAAGGG	45.1 nM	47.4 nM	–	–
